According to ChEMBL document CHEMBL4024753, “Lipoyl-Homotaurine Derivative (ADM_12) Reverts Oxaliplatin-Induced Neuropathy and Reduces Cancer Cells Malignancy by Inhibiting Carbonic Anhydrase IX (CAIX)” (J Med Chem, 2017):
The source made the active and inactive calls. No cut-off for these calls is given here.

Tests used:
Carbonic anhydrase 9 [1] = target: T1, Carbonic anhydrase 9 (Homo sapiens, UniProt Q16790); assay: Inhibition of human carbonic anhydrase 9 incubated for 15 mins prior to testing by stopped flow CO2 hydrase assay
Carbonic anhydrase 12 = Carbonic anhydrase 12 (Homo sapiens, UniProt O43570); assay: Inhibition of human carbonic anhydrase 12 incubated for 15 mins prior to testing by stopped flow CO2 hydrase assay
Carbonic anhydrase 12, sequence (O43570 whole entry): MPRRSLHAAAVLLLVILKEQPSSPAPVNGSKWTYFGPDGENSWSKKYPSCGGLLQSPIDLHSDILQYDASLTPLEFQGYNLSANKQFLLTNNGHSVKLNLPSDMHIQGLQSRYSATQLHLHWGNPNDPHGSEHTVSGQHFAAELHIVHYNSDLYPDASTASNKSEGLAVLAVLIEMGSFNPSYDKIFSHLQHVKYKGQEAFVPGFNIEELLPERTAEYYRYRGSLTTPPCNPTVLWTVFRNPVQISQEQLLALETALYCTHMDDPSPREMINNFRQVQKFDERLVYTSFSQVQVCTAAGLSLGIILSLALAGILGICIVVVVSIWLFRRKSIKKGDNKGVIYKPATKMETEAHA

[2] = Antioxidant activity of compound assessed as reduction in ipoxanthine/xanthine oxidase-induced superoxide anion level after 30 mins by nitro blue tetrazolium-based spectrophotometric assay; type: functional
Outline: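 Cell-free test with superoxide generated by a hypoxanthine–xanthine oxidase system. Nitro blue tetrazolium […] read after 30 min without or with increasing compound concentrations (up to 1000 μM).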

Astrocyte = assay: Antioxidant activity in Sprague-Dawley rat primary cortical astrocytes assessed as inhibition of OXA-induced superoxide radical anion at 100 uM after 4 hrs by cytochrome C assay relative to control; type: functional
Outline: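 Primary rat cortical astrocytes (5 × 10^5 cells/well) exposed to 100 μM oxaliplatin for 4 h, with or without co-incubated compound. Superoxide measured by cytochrome C assay. Absorbance in the presence of SOD subtracted as nonspecific. Mean ± SEM of three experiments versus untreated culture.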

Rattus norvegicus = assay: Antihyperalgesic activity in OXA-induced neuropathic pain Sprague-Dawley rat model assessed as reduction in response to noxious mechanical stimulus at 30 mg/kg, po after 15 to 75 mins on day 21 post induction; type: functional, organism-based
Outline: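 Male Sprague-Dawley rats (200-250 g) given oxaliplatin 2.4 mg kg−1 ip daily in 0.5% glucose solution. On day 21, single po dose of test agent in 1% CMC vehicle. Paw-pressure test (noxious mechanical stimulus, weight tolerated) repeated over time after dosing. 12 rats per group from two experimental sets, mean ± SEM.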

HT-29 [3] = assay: Cytotoxicity against human HT-29 cells assessed as mortality at 1 to 300 uM after 24 hrs by MTT assay relative to control; type: functional
Outline: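 Human colon cancer HT-29 cells incubated with increasing concentrations (1−300 μM) for 24 h; viability read by MTT test and expressed as % of viable cells relative to untreated control.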

HT-29 [4] = assay: Synergistic antiproliferative activity against human HT-29 cells assessed as cell viability at 100 uM after 24 hrs in presence of 1 uM oxaliplatin by MTT assay relative to control; type: functional
Outline: (§1)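 HT-29 cells co-treated 24 h with compound at 100 μM plus oxaliplatin (1, 10, 30, 100 or 300 μM). Viability by MTT as % viable cells versus untreated control. Compared to control and to compound alone.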

HT-29 [5] = assay: Synergistic antiproliferative activity against human HT-29 cells assessed as cell viability at 100 uM after 24 hrs in presence of 10 uM oxaliplatin by MTT assay relative to control; type: functional; outline: as §1
HT-29 [6] = assay: Synergistic antiproliferative activity against human HT-29 cells assessed as cell viability at 100 uM after 24 hrs in presence of 30 uM oxaliplatin by MTT assay relative to control; type: functional; outline: as §1
HT-29 [7] = assay: Synergistic antiproliferative activity against human HT-29 cells assessed as cell viability at 100 uM after 24 hrs in presence of 100 uM oxaliplatin by MTT assay relative to control; type: functional; conditions: HT-29, 24 h, read-out: Activity; outline: as §1
HT-29 [8] = assay: Synergistic antiproliferative activity against human HT-29 cells assessed as cell viability at 100 uM after 24 hrs in presence of 300 uM oxaliplatin by MTT assay relative to control; type: functional; outline: as §1
HT-29 [9] = assay: Antiproliferative activity against human HT-29 cells assessed as cell viability at 100 uM after 24 hrs by MTT assay relative to control; type: functional; conditions: HT-29, 24 h, read-out: Activity
Outline: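 HT-29 human colon cancer cells incubated 24 h with compound (range 1−300 μM). Viability by MTT, expressed as % viable cells relative to untreated control.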

[10] = target: Transient receptor potential cation channel subfamily A member 1 (Homo sapiens) (UniProt O75762); assay: Inhibition of oxaliplatin activated TRPA1 (unknown origin) expressed in CHO cells assessed as reduction in channel evoked current at 30 uM by Patch-clamp method; type: cell-based
Transient receptor potential cation channel subfamily A member 1 (Homo sapiens), sequence (O75762 whole entry): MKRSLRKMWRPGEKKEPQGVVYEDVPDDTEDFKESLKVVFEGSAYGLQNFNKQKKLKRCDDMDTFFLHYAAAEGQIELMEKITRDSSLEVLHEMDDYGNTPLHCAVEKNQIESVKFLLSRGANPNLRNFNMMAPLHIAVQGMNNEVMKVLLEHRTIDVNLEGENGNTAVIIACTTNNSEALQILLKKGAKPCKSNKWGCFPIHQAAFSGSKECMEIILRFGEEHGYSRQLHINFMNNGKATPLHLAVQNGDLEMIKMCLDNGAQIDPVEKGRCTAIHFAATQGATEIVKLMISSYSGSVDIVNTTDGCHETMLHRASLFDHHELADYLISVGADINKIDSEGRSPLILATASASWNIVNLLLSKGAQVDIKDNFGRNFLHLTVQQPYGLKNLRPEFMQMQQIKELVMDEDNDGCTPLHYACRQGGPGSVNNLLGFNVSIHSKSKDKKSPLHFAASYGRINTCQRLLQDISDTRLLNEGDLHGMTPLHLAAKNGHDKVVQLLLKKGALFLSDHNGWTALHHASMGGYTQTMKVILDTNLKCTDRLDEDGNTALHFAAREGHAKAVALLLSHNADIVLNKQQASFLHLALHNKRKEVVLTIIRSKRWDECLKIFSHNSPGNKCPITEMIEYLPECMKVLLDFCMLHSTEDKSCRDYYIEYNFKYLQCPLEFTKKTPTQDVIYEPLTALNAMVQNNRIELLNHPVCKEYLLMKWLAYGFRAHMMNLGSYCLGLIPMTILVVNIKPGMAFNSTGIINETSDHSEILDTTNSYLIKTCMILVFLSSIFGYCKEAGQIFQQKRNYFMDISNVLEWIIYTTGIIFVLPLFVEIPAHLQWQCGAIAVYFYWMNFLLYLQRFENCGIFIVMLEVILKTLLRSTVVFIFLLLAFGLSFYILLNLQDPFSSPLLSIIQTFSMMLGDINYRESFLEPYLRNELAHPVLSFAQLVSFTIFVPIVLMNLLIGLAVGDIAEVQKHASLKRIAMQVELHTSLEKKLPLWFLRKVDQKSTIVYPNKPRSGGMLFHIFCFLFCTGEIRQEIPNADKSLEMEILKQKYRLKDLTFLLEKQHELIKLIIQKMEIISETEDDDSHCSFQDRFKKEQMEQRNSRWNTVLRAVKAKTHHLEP
Outline: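 CHO cells transiently transfected with wild-type TRPA1, EGFP as transfection marker. Whole-cell patch clamp 48−72 h after transfection. Voltage ramps read at +50 and −50 mV. Currents evoked by 50 μM oxaliplatin, then compound applied. n = 5 cells, unpaired Student's t test.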

[11] = target: Macrophage metalloelastase (Homo sapiens, UniProt P39900); assay: Binding affinity to human 15N-labeled MMP-12 catalytic domain (G106 to G263 residues) expressed in Escherichia coli BL21 Gold by 1H […] NMR method
Macrophage metalloelastase, sequence (P39900 whole entry, the tested form may be a part): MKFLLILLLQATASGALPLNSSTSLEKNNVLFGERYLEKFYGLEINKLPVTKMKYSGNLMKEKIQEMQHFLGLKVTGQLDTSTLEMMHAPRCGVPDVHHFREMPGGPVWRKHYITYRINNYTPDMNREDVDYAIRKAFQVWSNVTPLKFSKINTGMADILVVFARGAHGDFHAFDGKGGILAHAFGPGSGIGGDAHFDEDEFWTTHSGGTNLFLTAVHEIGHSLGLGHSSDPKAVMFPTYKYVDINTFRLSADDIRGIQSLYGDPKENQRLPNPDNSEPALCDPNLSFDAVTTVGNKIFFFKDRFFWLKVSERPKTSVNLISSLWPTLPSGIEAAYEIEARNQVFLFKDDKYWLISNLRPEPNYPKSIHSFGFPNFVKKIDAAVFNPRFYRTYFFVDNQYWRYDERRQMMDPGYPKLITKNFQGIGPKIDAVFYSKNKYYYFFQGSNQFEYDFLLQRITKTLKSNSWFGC
Outline: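 2D 1H−15N HSQC spectra of the MMP-12 catalytic domain titrated with ligand (up to 3.3 mM). Kd derived by fitting chemical shift variations of residues.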

Carbonic anhydrase 9 [12] = target: T1, Carbonic anhydrase 9; conditions: 100 uM
Carbonic anhydrase 9 [13] = target: T1, Carbonic anhydrase 9; conditions: 100 uM; remark: listed apart in the source
Carbonic anhydrase 9 [14] = target: T1, Carbonic anhydrase 9; conditions: 100 uM; remark: listed apart in the source
Carbonic anhydrase 9 [15] = target: T1, Carbonic anhydrase 9; conditions: 100 uM; remark: listed apart in the source
Carbonic anhydrase 9 [16] = target: T1, Carbonic anhydrase 9; conditions: 100 uM; remark: listed apart in the source
Carbonic anhydrase 9 [17] = target: T1, Carbonic anhydrase 9; conditions: 100 uM; remark: listed apart in the source
Carbonic anhydrase 9 [18] = target: T1, Carbonic anhydrase 9; conditions: 100 uM; remark: listed apart in the source

`O=S(=O)(O)/C=C/c1cc(Br)ccc1O` showed a Ki (Carbonic anhydrase 9 [1]) of 6.83 µM and a Ki (Carbonic anhydrase 12) of 4.51 µM.

In the case of `O=C(CCCCC1CCSS1)NCCS(=O)(=O)O` (centres undefined), the Activity [2] is reported as “Dose-dependent effect”, the inhibition at 100 µM (Astrocyte) is reported as 75% and the Activity (Rattus norvegicus) is reported as “Active”.

With `O=C(CCCCC1CCSS1)NCCCS(=O)(=O)[O-].[Na+]` (centres undefined) the Ki (Carbonic anhydrase 9 [1]) was 0.654 µM, the Activity [2] was “Dose-dependent effect” and the inhibition at 100 µM (Astrocyte) was 75%. The Activity (Rattus norvegicus) was “Active”, the mortality (HT-29 [3]) was 20% and the Activity (HT-29 [4]) was 74.6%. For the same compound, the Activity (HT-29 [5]) was 78.6%, the Activity (HT-29 [6]) was 71.4% and the viability at 100 µM (HT-29 [7]) was 67.4%. The Activity (HT-29 [8]) was 48.1%, the viability at 100 µM (HT-29 [9]) was 81.3% and the inhibition [10] was “Active”. For the same compound, the Ki (Carbonic anhydrase 12) was 0.727 µM, the Kd [11] was 875 µM and the inhibition (Carbonic anhydrase 9 [12]) was “Active”. The inhibition (Carbonic anhydrase 9 [13]) was “Active”, the inhibition (Carbonic anhydrase 9 [14]) was “Active” and the inhibition (Carbonic anhydrase 9 [15]) was “Active”. The inhibition (Carbonic anhydrase 9 [16]) was “Active”, the inhibition (Carbonic anhydrase 9 [17]) was “Active” and the inhibition (Carbonic anhydrase 9 [18]) was “Active”.

For `O=C(CCCCC1CCSS1)NCCCCS(=O)(=O)O` (centres undefined), the Activity [2] was “Dose-dependent effect”, the inhibition at 100 µM (Astrocyte) was 75% and the Activity (Rattus norvegicus) was “Active”.
